Experimental data as given in ChEMBL document CHEMBL2040734, “Benzothiazoles: search for anticancer agents” (2012).

Assays:
Assay type in all cases: functional
SR = assay: Cytotoxicity against human SR cells assessed as cell growth at 1 uM after 48 hrs by sulforhodamine B assay; conditions: read-out: Activity
NCI-H522 = assay: Cytotoxicity against human NCI-H522 cells assessed as cell growth at 0.01 uM after 48 hrs by sulforhodamine B assay; conditions: NCI-H522, 48 h, read-out: Activity
CAKI-1 = assay: Growth inhibition of human Caki1 cells after 48 hrs by sulforhodamine B assay; conditions: CAKI-1, 48 h; for CC50: read-out: LC50 (the source's name)
Outline: (§1)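 Adherent NCI-60 lines were grown in RPMI 1640 with 5% FBS and 2 mM L-glutamine, plated at 5000–40,000 cells/well and preincubated 24 h. They were then exposed to five concentrations (0.01–100 µM, from a DMSO stock) for 48 h at 37 °C, 5% CO2. Cells were fixed with cold TCA (10% final, 60 min, 4 °C) and stained with 0.4% SRB. Dye was solubilized in 10 mM Tris base and A515 read. GI50 was derived from time-zero, control and treated absorbances.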

MOLT-4 [1] = assay: Cytotoxicity against human MOLT4 cells assessed as cell growth at 0.1 uM after 48 hrs by sulforhodamine B assay; conditions: MOLT-4, 48 h, read-out: Activity
OVCAR-3 = assay: Cytotoxicity against human OVCAR3 cells assessed as cell growth at 1 uM after 48 hrs by sulforhodamine B assay; conditions: OVCAR-3, 48 h, read-out: Activity
A498 = assay: Cytotoxicity against human A498 cells assessed as cell growth at 0.01 uM after 48 hrs by sulforhodamine B assay; conditions: A498, 48 h, read-out: Activity
Outline: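 NCI-60 five-dose screen. Cells were grown in RPMI 1640 with 5% FBS and 2 mM L-glutamine and preincubated 24 h. Compound (DMSO stock) was tested at 0.01, 0.1, 1, 10 and 100 µM for 48 h at 37 °C. Cells were fixed in situ with cold TCA (final 10%) and stained with 0.4% SRB. A515 was read, and percent growth was calculated against time-zero and control plates.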

EKVX = assay: Cytotoxicity against human EKVX cells assessed as cell growth at 0.1 uM after 48 hrs by sulforhodamine B assay; conditions: read-out: Activity
Outline: (§2)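 Five-dose NCI panel run at 0.01, 0.1, 1, 10 and 100 µM. Cells were in RPMI 1640 with 5% FBS and 2 mM L-glutamine, seeded at 5000–40,000 cells/well and pre-incubated 24 h. Drug was diluted from a DMSO stock into medium with 50 µg/ml gentamicin. Exposure was 48 h at 37 °C, 5% CO2. Cells were fixed with cold TCA and stained with 0.4% SRB, read at 515 nm. Percent growth came from time-zero, control and test absorbances.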

DU-145 [2] = assay: Cytotoxicity against human DU145 cells assessed as cell growth at 100 uM after 48 hrs by sulforhodamine B assay; conditions: DU-145, 48 h, read-out: Activity; outline: as §2
IGROV-1 = assay: Cytotoxicity against human IGROV1 cells assessed as cell growth at 10 '-5 M after 48 hrs by sulforhodamine B assay; conditions: IGROV-1, 48 h, read-out: Activity
BT-549 = assay: Growth inhibition of human BT549 cells after 48 hrs by sulforhodamine B assay; conditions: BT-549, 48 h
Outline: (§3)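 Cells were in RPMI 1640 with 5% FBS and pre-incubated 24 h. Read-out was TCA fixation, SRB staining and absorbance at 515 nm. GI50 was the concentration where [(Ti−Tz)/(C−Tz)]×100 = 50, taken from log concentration vs % growth curves. It is given as ">" the top concentration when not reached.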

NCI-H23 = assay: Cytotoxicity against human NCI-H23 cells assessed as cell growth at 10 uM after 48 hrs by sulforhodamine B assay; conditions: NCI-H23, 48 h, read-out: Activity
786-0 [3] = assay: Cytotoxicity against human 786-0 cells assessed as cell growth at 10 '-5 M after 48 hrs by sulforhodamine B assay; conditions: 786-0, 48 h, read-out: Activity
Outline: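 Primary NCI-60 single-dose screen at 10 µM. Cells were grown in RPMI 1640 with 5% FBS and 2 mM L-glutamine and plated 24 h before drug addition. Compound was solubilized in DMSO, then exposed for 48 h at 37 °C under 5% CO2. Cells were TCA-fixed and stained with SRB, and absorbance was read at 515 nm. Growth was expressed relative to time-zero and untreated controls.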

MDA-MB-435 [4] = assay: Cytotoxicity against human MDA-MB-435 cells assessed as cell growth at 0.1 uM after 48 hrs by sulforhodamine B assay; conditions: MDA-MB-435, 48 h, read-out: Activity
HOP-62 = assay: Cytotoxicity against human HOP62 cells assessed as cell growth at 0.1 uM after 48 hrs by sulforhodamine B assay; conditions: HOP-62, 48 h, read-out: Activity; outline: as §2
PC-3 = assay: Growth inhibition of human PC3 cells after 48 hrs by sulforhodamine B assay; conditions: PC-3, 48 h; for CC50: read-out: LC50 (the source's name); outline: as §1
UACC-257 = assay: Cytotoxicity against human UACC257 cells assessed as cell growth at 10 uM after 48 hrs by sulforhodamine B assay; conditions: UACC-257, 48 h, read-out: Activity
SK-MEL-5 = assay: Cytotoxicity against human SK-MEL-5 cells assessed as cell growth at 0.1 uM after 48 hrs by sulforhodamine B assay; conditions: SK-MEL-5, 48 h, read-out: Activity
MDA-MB-435 [5] = assay: Growth inhibition of human MDA-MB-435 cells after 48 hrs by sulforhodamine B assay; conditions: MDA-MB-435, 48 h; for CC50: read-out: LC50 (the source's name); outline: as §1
[6] = Cytotoxicity against human Hs 578T cells assessed as cell growth at 0.1 uM after 48 hrs by sulforhodamine B assay; conditions: read-out: Activity; outline: as §2
HCT-116 = assay: Cytotoxicity against human HCT116 cells assessed as cell growth at 10 '-5 M after 48 hrs by sulforhodamine B assay; conditions: HCT-116, 48 h, read-out: Activity
Outline: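 Primary one-dose screen across the NCI 60-line panel at 10 µM. Cells were grown in RPMI 1640 with 5% FBS and 2 mM L-glutamine and held 24 h before drug. Drug was diluted from a DMSO concentrate. Exposure was 48 h at 37 °C, 5% CO2. Cells were fixed with TCA and stained with SRB, with absorbance read at 515 nm. Percent growth was calculated against time-zero and untreated control.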

MOLT-4 [7] = assay: Cytotoxicity against human MOLT4 cells assessed as cell growth at 10 uM after 48 hrs by sulforhodamine B assay; conditions: MOLT-4, 48 h, read-out: Activity
DU-145 [8] = assay: Growth inhibition of human DU145 cells after 48 hrs by sulforhodamine B assay; conditions: DU-145, 48 h; for CC50: read-out: LC50 (the source's name); outline: as §1
786-0 [9] = assay: Growth inhibition of human 786-0 cells after 48 hrs by sulforhodamine B assay; conditions: 786-0, 48 h; for CC50: read-out: LC50 (the source's name); outline: as §3
NCI-H226 = assay: Cytotoxicity against human NCI-H226 cells assessed as cell growth at 10 '-5 M after 48 hrs by sulforhodamine B assay; conditions: NCI-H226, 48 h, read-out: Activity

Row | Compound | growth at 1 µM (SR) | growth at 0.01 µM (NCI-H522) | GI50 (CAKI-1) | TGI (CAKI-1) | CC50 (CAKI-1) | growth at 0.1 µM (MOLT-4 [1]) | growth at 1 µM (OVCAR-3) | growth at 0.01 µM (A498) | growth at 0.1 µM (EKVX) | growth at 100 µM (DU-145 [2]) | growth at 10 µM (IGROV-1) | TGI (BT-549) | growth at 10 µM (NCI-H23) | growth at 10 µM (786-0 [3]) | growth at 0.1 µM (MDA-MB-435 [4]) | growth at 0.1 µM (HOP-62) | TGI (PC-3) | CC50 (PC-3) | growth at 10 µM (UACC-257) | growth at 0.1 µM (SK-MEL-5) | further results
1 | Cc1ccc2nc(Nc3c(C)cccc3C)sc2c1 | 19% | 85% | 564 nM | > 100000 nM | > 100000 nM | 111% | 72% | 75% | 89% | 65% | 49.2% | > 100000 nM | 58% | 57.8% | 86% | 98% | > 100000 nM | > 100000 nM | 70% | 92% | CC50 (BT-549; read-out: LC50 (the source's name)): > 100000 nM; GI50 (MDA-MB-435 [5]): 242 nM; TGI (MDA-MB-435 [5]): 822 nM; CC50 (MDA-MB-435 [5]): > 100000 nM; growth at 0.1 µM [6]: 97%; growth at 10 µM (HCT-116): 19.4%; growth at 10 µM (MOLT-4 [7]): 56%; GI50 (DU-145 [8]): > 100000 nM; TGI (DU-145 [8]): > 100000 nM; CC50 (DU-145 [8]): > 100000 nM; GI50 (786-0 [9]): > 100000 nM; TGI (786-0 [9]): > 100000 nM; CC50 (786-0 [9]): > 100000 nM; growth at 10 µM (NCI-H226): 69.7%
2 | Clc1cccc(Cl)c1Nc1nc2cccc(Cl)c2s1 | 51% | 88% | 259 nM | 1460 nM | 4230 nM | 109% | 50% | 85% | 82% | -85% | 3.69% | 3010 nM | -71% | -59.7% | 87% | 96% | 2300 nM | 6810 nM | -71% | 90% | GI50 (BT-549): 1500 nM; GI50 (PC-3): 526 nM; GI50 (MDA-MB-435 [5]): 813 nM; TGI (MDA-MB-435 [5]): 2380 nM; CC50 (MDA-MB-435 [5]): 6050 nM; growth at 0.1 µM [6]: 81%; growth at 10 µM (HCT-116): -87.1%; growth at 10 µM (MOLT-4 [7]): -38%; GI50 (DU-145 [8]): 1410 nM; TGI (DU-145 [8]): 2750 nM; CC50 (DU-145 [8]): 5390 nM; GI50 (786-0 [9]): 1030 nM; TGI (786-0 [9]): 2280 nM; CC50 (786-0 [9]): 5030 nM; growth at 10 µM (NCI-H226): -40.8%
